According to PMC9847367 (European Journal of Medicinal Chemistry, 2023):
Where a name gives a salt, the structure may show the parent alone.

How the values were obtained:
SARS-CoV-2 3CL^pro = SARS-CoV-2 3CL^pro (Severe acute respiratory syndrome coronavirus 2, UniProt P0DTD1); type: biochemical
chymotrypsin = chymotrypsin (Bos taurus, UniProt P00766); assay: Enzymatic selectivity assay against chymotrypsin; type: biochemical
In short: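 Bovine chymotrypsin (5 nM final) was preincubated for 10 min with serial dilutions of test compound in phosphate-buffered saline, pH 7.4. The reaction was started with N-succinyl-AAPF-AMC (10 μM final). Fluorescence (ex 380 nm/em 460 nm) was read every 1 min for 10 min. Reaction rates relative to DMSO controls gave the inhibition profiles.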

Row | Compound | inhibitory activity with the addition of 4 mM DTT (SARS-CoV-2 3CL^pro) | IC50 (chymotrypsin)
1 | C/N=c1\nc(-c2ccc(F)cc2)n(-c2ccccc2)s1 [6g, 3-(4-fluorophenyl)-N-methyl-2-phenyl-1,2,4-thiadiazol-5(2H)-imine hydrobromide salt] | lost their inhibitory activity | > 100 µM
2 | C/N=c1\nc(-c2ccccc2)n(-c2ccccc2)s1 [6a, N-methyl-2,3-diphenyl-1,2,4-thiadiazol-5(2H)-imine hydrobromide salt] | lost their inhibitory activity | > 100 µM
